According to ChEMBL document CHEMBL1158533, “Pyrazolylthiazole as DeltaF508-cystic fibrosis transmembrane conductance regulator correctors with improved hydrophilicity compared to bithiazoles” (J Med Chem, 2010):

Key:
[1] = Octanol-water partition coefficient, log P by reverse-phase HPLC analysis; type: physicochemical
In short: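 logP derived from reverse-phase HPLC capacity factor: logk from measured retention time, converted via a calibration curve of standards with known logP versus their logk values.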

[2] = target: Cystic fibrosis transmembrane conductance regulator (Homo sapiens, UniProt P13569); assay: Binding affinity to human CFTR F508 deletion mutant expressed in FRT cells assessed as increase in iodine influx after 16 to 20 hrs by fluorescence assay; type: cell-based
In short: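 FRT cells stably coexpressing human ΔF508-CFTR and halide sensor YFP-H148Q/I152L, grown 24 h at 37 °C, then incubated 16–20 h with test compound. Washed in PBS, then 20 min in PBS with forskolin (20 μM) and genistein (50 μM). Fluorescence (ex 500, em 535 nm) recorded 2 s baseline, then 12 s after I⁻-substituted PBS addition; initial I⁻ influx rate from exponential regression; EC50 and Vmax from concentration dependence.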

Sequence of Cystic fibrosis transmembrane conductance regulator (P13569 whole entry, looked up): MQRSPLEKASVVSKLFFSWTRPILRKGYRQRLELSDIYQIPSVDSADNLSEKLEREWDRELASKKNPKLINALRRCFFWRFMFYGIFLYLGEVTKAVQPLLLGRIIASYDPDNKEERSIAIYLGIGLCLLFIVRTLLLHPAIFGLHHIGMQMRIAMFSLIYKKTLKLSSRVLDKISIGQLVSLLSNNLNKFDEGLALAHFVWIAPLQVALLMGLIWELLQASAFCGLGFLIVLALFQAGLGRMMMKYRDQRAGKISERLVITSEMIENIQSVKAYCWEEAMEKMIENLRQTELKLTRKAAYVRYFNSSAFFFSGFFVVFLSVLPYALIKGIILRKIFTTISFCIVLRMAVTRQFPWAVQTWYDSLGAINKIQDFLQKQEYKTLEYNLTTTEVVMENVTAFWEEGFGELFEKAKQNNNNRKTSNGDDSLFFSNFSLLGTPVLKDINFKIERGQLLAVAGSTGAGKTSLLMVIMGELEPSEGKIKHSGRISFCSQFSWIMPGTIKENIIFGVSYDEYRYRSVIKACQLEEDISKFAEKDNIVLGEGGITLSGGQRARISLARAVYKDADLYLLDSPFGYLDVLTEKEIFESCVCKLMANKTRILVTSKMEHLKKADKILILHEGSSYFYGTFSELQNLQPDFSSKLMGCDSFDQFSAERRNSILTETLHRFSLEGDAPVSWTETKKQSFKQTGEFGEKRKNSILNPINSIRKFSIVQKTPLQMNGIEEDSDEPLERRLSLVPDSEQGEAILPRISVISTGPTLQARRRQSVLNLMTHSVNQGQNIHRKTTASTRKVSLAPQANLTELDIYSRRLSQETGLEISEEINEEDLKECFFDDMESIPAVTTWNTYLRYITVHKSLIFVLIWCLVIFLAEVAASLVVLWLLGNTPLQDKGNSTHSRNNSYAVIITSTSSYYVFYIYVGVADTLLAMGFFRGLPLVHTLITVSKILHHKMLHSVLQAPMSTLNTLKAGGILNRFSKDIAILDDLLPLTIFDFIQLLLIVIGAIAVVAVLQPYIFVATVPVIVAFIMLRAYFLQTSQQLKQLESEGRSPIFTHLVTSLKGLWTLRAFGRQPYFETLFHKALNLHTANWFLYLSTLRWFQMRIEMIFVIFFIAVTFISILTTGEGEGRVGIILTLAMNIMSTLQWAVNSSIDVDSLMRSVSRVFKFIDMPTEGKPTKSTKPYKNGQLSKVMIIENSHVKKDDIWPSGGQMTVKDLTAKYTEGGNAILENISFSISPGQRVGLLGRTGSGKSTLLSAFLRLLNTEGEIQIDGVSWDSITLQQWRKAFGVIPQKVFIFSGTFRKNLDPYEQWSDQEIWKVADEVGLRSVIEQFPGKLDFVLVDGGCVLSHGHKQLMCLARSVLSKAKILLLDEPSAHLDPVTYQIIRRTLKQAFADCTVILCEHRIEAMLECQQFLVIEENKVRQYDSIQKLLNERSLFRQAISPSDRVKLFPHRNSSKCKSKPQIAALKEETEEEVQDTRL

Row | Compound | logP [1] | EC50 [2] [nM]
1 | COc1ccc(NC(=O)c2cc(-c3sc(NC(=O)C(C)(C)C)nc3C)n(-c3ccc(Br)cc3)n2)cc1 | 5.52 | 3400
2 | CCOC(=O)c1cc(-c2sc(NC(=O)C(C)(C)C)nc2C)nn1Cc1ccccc1 | – | 8500
3 | COc1ccc(Cl)cc1Nc1nc(-c2sc(NC(=O)C(C)(C)C)nc2C)cs1 | – | 700
4 | COc1ccc(Cl)cc1Nc1nc2c(s1)CCCc1nc(NC(=O)C(C)(C)C)sc1-2 | – | 300
